What was measured:
α-amylase = test: α-Amylase inhibition assay; type: biochemical; conditions: for IC50: read-out: IC50 ± SEM, α-amylase inhibition
[1] = target: Bovine serum albumin (BSA)-glucose model (Bos taurus, UniProt P02769); test: In vitro anti-glycation assay, BSA-glucose model; type: biochemical; conditions: for inhibition at 100 ppm / inhibition at 200 ppm / inhibition at 400 ppm / inhibition at 600 ppm / inhibition at 800 ppm / inhibition at 1000 ppm: read-out: % age antiglycation inhibition
In short: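 Glycation is read by measuring the fluorescence of glycated products on a spectrofluorometer.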

[2] = DPPH radical scavenging assay; conditions: for IC50: read-out: IC50 (mM ± SEM), DPPH scavenged by 50%; for percentage antioxidant potential: at tested concentrations, IC50 not calculated
In short: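 Radical scavenging of DPPH by the test compound, with ascorbic acid as the reference.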

Sequence of Bovine serum albumin (BSA)-glucose model (P02769 25-607): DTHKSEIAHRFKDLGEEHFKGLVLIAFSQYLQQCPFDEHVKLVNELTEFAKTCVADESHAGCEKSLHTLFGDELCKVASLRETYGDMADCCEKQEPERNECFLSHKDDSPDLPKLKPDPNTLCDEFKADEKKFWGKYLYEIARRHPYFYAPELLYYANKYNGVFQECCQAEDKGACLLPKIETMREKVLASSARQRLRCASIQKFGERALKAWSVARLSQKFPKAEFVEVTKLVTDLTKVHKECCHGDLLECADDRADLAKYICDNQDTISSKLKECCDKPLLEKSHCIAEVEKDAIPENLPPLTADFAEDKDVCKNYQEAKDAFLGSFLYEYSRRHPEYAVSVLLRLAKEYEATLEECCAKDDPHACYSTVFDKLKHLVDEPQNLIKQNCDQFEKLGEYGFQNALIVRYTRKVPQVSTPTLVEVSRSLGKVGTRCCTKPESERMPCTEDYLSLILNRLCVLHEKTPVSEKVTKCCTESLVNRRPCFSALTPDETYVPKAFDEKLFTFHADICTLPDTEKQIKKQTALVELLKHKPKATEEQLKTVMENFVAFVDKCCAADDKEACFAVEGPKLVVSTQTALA

| Compound | % age α-amylase inhibition (α-amylase; 1 μM) [%] | % age α-amylase inhibition (α-amylase; 5 μM) [%] | % age α-amylase inhibition (α-amylase; 10 μM) [%] | IC50 (α-amylase) [µM] | inhibition at 100 ppm [1] [%] | inhibition at 200 ppm [1] [%] | inhibition at 400 ppm [1] [%] | inhibition at 600 ppm [1] [%] | inhibition at 800 ppm [1] [%] | inhibition at 1000 ppm [1] [%] | % age antioxidant potential ([2]; 3 mM) [%] | % age antioxidant potential ([2]; 6 mM) [%] | % age antioxidant potential ([2]; 9 mM) [%] | % age antioxidant potential ([2]; 12 mM) [%] | % age antioxidant potential ([2]; 15 mM) [%] | IC50 [2] [mM] | percentage antioxidant potential [2] | IC50 [1] [µM] |
| --- | --- | --- | --- | --- | --- | --- | --- | --- | --- | --- | --- | --- | --- | --- | --- | --- | --- | --- |
| COc1cc(Br)c(C=NNc2nc(-c3ccc(F)cc3)cs2)cc1OC [3a, 2-(2-(2-Bromo-4,5-dimethoxybenzylidene)hydrazinyl)-4-(4-fluorophenyl)thiazole] | 35.96 | 51.11 | 69.11 | 6.41 ± 0.09 | 80.9 | 82.1 | 84.8 | 85.9 | 87 | 89.9 | 0.00 | 18.82 | 32.72 | 47.58 | 67.95 | 12.39 ± 0.1 |  |  |
| Cc1ccc(C=NNc2nc(-c3ccc(F)cc3)cs2)c(Br)c1 [3b, 2-(2-(2-Bromo-4-methylbenzylidene)hydrazinyl)-4-(4-fluorophenyl)thiazole] | 31.95 | 51.54 | 62.71 | 6.87 ± 0.01 | 81.2 | 84.6 | 85.2 | 86.2 | 86.8 | 87.5 | 8.77 | 23.69 | 36.38 | 53.65 | 69.82 | 11.3 ± 0.14 |  |  |
| CC(CCc1ccccc1)=NNc1nc(-c2ccc(F)cc2)cs1 [3c, 4-(4-Fluorophenyl)-2-(2-(4-phenylbutan-2-ylidene)hydrazinyl)thiazole] | 30.03 | 45.41 | 58.12 | 7.52 ± 0.05 | 67.6 | 68.9 | 69.7 | 75.7 | 77.9 | 81.6 | 0.00 | 11.13 | 34.28 | 57.51 | 73.34 | 11.4 ± 0.12 |  |  |
| Fc1ccc(-c2csc(NN=Cc3ccc(C(F)(F)F)cc3)n2)cc1 [3d, 4-(4-Fluorophenyl)-2-(2-(4-(trifluoromethyl)benzylidene)hydrazinyl)thiazole] | 36.97 | 49.93 | 62.35 | 6.92 ± 0.12 | 87.4 | 87.9 | 89 | 89.5 | 90.9 | 92.3 | 23.48 | 34.45 | 45.32 | 56.39 | 63.78 | 10.68 ± 0.08 |  |  |
| Cc1ccc(C=NNc2nc(-c3ccc(F)cc3)cs2)o1 [3e, 4-(4-Fluorophenyl)-2-(2-((5-methylfuran-2-yl)methylene)hydrazinyl)thiazole] | 30.06 | 41.20 | 57.45 | 7.77 ± 0.01 | 68.7 | 69.7 | 70.7 | 71.8 | 72.8 | 73.7 | 0.00 | 8.26 | 19.32 | 44.74 | 49.04 |  | less than 50% |  |
| CC(=NNc1nc(-c2ccc(F)cc2)cs1)c1cccc(Br)c1 [3f, 2-(2-(1-(3-Bromophenyl)ethylidene)hydrazinyl)-4-(4-fluorophenyl)thiazole] | 34.92 | 51.68 | 62.28 | 6.88 ± 0.16 | 84.1 | 86.7 | 87.3 | 88 | 90.4 | 91.3 | 0.00 | 0.00 | 19.48 | 28.70 | 40.73 |  | less than 50% |  |
| CC(=NNc1nc(-c2ccc(F)cc2)cs1)c1ccc(F)cc1 [3g, 4-(4-Fluorophenyl)-2-(2-(1-(4-fluorophenyl)ethylidene)hydrazinyl)thiazole] | 38.00 | 49.56 | 62.75 | 6.9 ± 0.23 | 24.3 | 34.6 | 48.8 | 54.3 | 66.6 | 74.6 | 0.00 | 0.00 | 0.00 | 0.00 | 8.45 |  | less than 50% | 1770 |
| Oc1ccc(Cl)cc1C=NNc1nc(-c2ccc(F)cc2)cs1 [3h, 4-Chloro-2-((2-(4-(4-fluorophenyl)thiazol-2-yl)hydrazinylidene)methyl)phenol] | 55.89 | 69.05 | 82.47 | 5.14 ± 0.03 | 50.9 | 56.5 | 65.5 | 68.4 | 69 | 70.7 | 0.00 | 0.00 | 0.00 | 8.78 | 23.25 |  | less than 50% |  |
| Fc1ccc(-c2csc(NN=Cc3cccc(C(F)(F)F)c3)n2)cc1 [3i, 4-(4-Fluorophenyl)-2-(2-(3-(trifluoromethyl)benzylidene)hydrazinyl)thiazole] | 38.90 | 51.09 | 64.58 | 6.7 ± 0.08 | 88 | 88.5 | 89.1 | 90 | 91.2 | 92.2 | 0.00 | 8.64 | 18.87 | 32.26 | 46.53 |  | less than 50% |  |
| C[C@H]1O[C@H](O[C@H]2[C@H](O)[C@@H](O)[C@@H](O[C@H]3[C@H](O)[C@@H](O)C(O)O[C@@H]3CO)O[C@@H]2CO)[C@H](O)[C@@H](O)[C@@H]1N[C@H]1C=C(CO)[C@@H](O)[C@H](O)[C@H]1O (stereo partly shown) [acarbose, reference compound] | 53.42 | 66.81 | 74.77 |  |  |  |  |  |  |  |  |  |  |  |  |  |  |  |
| O=C1O[C@H]([C@@H](O)CO)C(O)=C1O [ascorbic acid, reference compound] |  |  |  |  |  |  |  |  |  |  | 52.34 | 61.01 | 74.41 | 81.85 | 84.92 | 7.18 ± 0.01 |  |  |
